We go through three compounds from publication PMC2913441 (Chemical biology & drug design, 2010).

Holding throughout (type): binding
Assay [1] has as its target T1, Mdm2 (Homo sapiens, UniProt Q00987). Briefly: Interaction with Mdm2. The note with it: result in words; assay not stated.
Target sequence in this assay (Q00987 whole entry): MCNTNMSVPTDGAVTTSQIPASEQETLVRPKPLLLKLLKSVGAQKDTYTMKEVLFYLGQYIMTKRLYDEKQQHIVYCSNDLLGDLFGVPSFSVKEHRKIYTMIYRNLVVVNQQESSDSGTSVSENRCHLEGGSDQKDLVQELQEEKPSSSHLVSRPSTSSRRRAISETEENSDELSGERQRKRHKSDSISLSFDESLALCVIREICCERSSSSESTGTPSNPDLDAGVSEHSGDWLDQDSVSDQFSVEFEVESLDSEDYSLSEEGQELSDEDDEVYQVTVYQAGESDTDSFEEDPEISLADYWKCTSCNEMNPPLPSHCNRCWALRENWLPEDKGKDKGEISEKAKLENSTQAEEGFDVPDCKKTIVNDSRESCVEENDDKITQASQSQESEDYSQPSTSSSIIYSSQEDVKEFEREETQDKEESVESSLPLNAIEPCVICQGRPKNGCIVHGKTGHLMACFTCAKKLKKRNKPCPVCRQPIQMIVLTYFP
The target of assay [2] is T1, Mdm2. In words: Fluorescence polarization. Particulars: read-out: inhibition constant (Ki) of Mdm2; FP assay, competition with p53-like peptide. Summed up:
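Competitive fluorescence polarization assay: a fluorescent p53-like peptide is bound to recombinant Mdm2 and displaced by the test compound across a range of concentrations, giving dose–response curves. The binding constant and inhibition curves were fitted to derive Ki.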
On the technique in general: Fluorescence polarisation rises when a labelled molecule tumbles more slowly, as on binding a larger partner.
Target sequence in this assay (Q00987 1-118): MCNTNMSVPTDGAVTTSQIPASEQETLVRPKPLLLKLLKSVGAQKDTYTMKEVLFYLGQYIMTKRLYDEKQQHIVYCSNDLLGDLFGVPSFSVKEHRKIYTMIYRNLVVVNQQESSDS

In assay [3] the target is Mdm2/p53 complex (Homo sapiens, UniProt Q00987). Briefly: NMR-based antagonist induced dissociation assay. Particulars: read-out: dissociation constant (Kd) of the compound-Mdm2 interaction; AIDA-NMR; 14 μM Mdm2/p53 complex mixed with compound in 1:1 molar ratio. An outline of the steps: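 Variant of antagonist-induced dissociation NMR (SEI-AIDA). The preformed Mdm2/p53 complex (14 μM) is mixed with the test compound at a 1:1 molar ratio. The amount of p53 released from the complex is estimated from the 1D spectrum. The Kd of the Mdm2–compound interaction is then calculated from the released fraction.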

A word on the Ki: it is the equilibrium dissociation constant of an inhibitor or competing ligand from its target. In general, Kd refers to the concentration at which binding is half-saturated.

Chain of Mdm2/p53 complex (Q00987 1-118, one chain of several): as the sequence (Q00987 1-118) above

Turning to `Cc1cc(C)c(NC(=O)C2C(=O)Nc3sc4c(c3C(=O)N2Cc2ccc(Cl)cc2)CCCC4)c(C)c1` (centres unmarked) [5a-6, 3,4,6,7,8,9-Hexahydro-3-(N-mesityl)-carboxamide-4-(4-chlorobenzyl)-1H-benzothieno-[2,3-e]-1,4-diazepine-2,5-dione], the “interaction with Mdm2” value in assay [1] is listed as “weak interaction”.

`O=C(NCc1ccccc1)C1C(=O)Nc2sc3c(c2C(=O)N1Cc1ccc(Cl)cc1)CCCC3` (centres unmarked) [5a-7, 3,4,6,7,8,9-Hexahydro-3-(N-benzyl)-carboxamide-4-(4-chlorobenzyl)-1H-benzothieno-[2,3-e]-1,4-diazepine-2,5-dione]: in assay [2], the inhibition constant Ki was 40 µM. Besides, in assay [3], the Kd was found to be 30 ± 20 µM. For `O=C(NCc1ccc(Cl)c(Cl)c1)C1C(=O)Nc2sc3c(c2C(=O)N1Cc1ccc(Cl)cc1)CCCC3` (centres unmarked) [5a-8, 3,4,6,7,8,9-Hexahydro-3-(N-3,4-dichlorobenzyl)-carboxamide-4-(4-chlorobenzyl)-1H-benzothieno-[2,3-e]-1,4-diazepine-2,5-dione] the same measures were 45 µM and 10 ± 6 µM.
